Measured values reported in ChEMBL document CHEMBL1136635, “Modification of the N-terminus of peptidomimetic protein tyrosine phosphatase 1B (PTP1B) inhibitors: identification of analogues with cellular activity” (Bioorg Med Chem Lett, 2003).
Square brackets hold non-standard residues; d marks the D form. Peptide text beside a SMILES is read from it. sY = N[C@@H](Cc1ccc(OS(=O)(=O)O)cc1)C(=O)O; Nle = CCCC[C@H](N)C(=O)O

How the values were obtained:
[1] = molecular target: T1, Tyrosine-protein phosphatase non-receptor type 11 (Homo sapiens) (UniProt Q06124); test: Inhibition of recombinant human phosphatase (SHP-2) at a concentration of 100 uM
T1 sequence (whole entry): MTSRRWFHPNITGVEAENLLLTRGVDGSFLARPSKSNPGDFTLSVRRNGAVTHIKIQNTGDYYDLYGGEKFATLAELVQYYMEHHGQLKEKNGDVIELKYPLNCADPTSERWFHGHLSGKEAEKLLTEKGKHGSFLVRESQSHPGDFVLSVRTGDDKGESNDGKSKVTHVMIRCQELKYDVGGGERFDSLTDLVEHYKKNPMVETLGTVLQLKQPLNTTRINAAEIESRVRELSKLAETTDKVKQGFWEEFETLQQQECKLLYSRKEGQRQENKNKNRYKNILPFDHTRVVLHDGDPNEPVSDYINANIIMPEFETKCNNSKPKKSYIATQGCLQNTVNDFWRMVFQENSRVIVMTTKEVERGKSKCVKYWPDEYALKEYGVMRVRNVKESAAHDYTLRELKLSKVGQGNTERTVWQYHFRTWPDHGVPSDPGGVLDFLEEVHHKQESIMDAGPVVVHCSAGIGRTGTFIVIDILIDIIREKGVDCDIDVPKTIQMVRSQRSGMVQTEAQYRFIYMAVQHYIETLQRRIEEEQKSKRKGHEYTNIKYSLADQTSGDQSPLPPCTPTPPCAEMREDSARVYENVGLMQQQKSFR
How it was run: (§1)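 Purified recombinant human enzyme constructs; PTP1B is a C-terminally truncated soluble form, tested alongside LAR and SHP-2. Activity is read as the initial rate of p-nitrophenyl phosphate (pNPP) hydrolysis and reported as percent inhibition. PTP1B is tested at 100, 10 and 1 µM, or 10 and 1 µM in the salicylate series; LAR and SHP-2 at 100 µM.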

[2] = molecular target: T2, Tyrosine-protein phosphatase non-receptor type 1 (Homo sapiens, UniProt P18031); test: Inhibitory activity against human protein tyrosine phosphatase 1B (PTP1B)
T2 sequence (P18031 whole entry): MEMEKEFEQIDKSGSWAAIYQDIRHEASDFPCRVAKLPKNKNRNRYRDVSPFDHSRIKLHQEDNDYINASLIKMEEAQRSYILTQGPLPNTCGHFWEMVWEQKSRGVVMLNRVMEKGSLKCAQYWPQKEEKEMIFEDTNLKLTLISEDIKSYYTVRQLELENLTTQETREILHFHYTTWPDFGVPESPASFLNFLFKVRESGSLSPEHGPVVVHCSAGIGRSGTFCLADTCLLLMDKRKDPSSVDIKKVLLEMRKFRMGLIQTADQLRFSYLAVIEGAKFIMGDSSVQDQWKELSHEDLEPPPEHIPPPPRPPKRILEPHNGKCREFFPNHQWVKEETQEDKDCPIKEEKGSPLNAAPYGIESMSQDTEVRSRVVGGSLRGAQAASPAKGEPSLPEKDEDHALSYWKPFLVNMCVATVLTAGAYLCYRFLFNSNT
How it was run: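 Ki against a C-terminally truncated, soluble recombinant human PTP1B. Initial rates of pNPP hydrolysis are measured, and the Ki is computed by the Cornish-Bowden direct linear method.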

[3] = molecular target: T3, Tyrosine-protein phosphatase non-receptor type 1 (Homo sapiens) (UniProt P18031); test: Inhibitory activity against human protein tyrosine phosphatase 1B (PTP1B) at a concentration of 1 uM; how it was run: as §1
T3 sequence (whole entry): T2 sequence (P18031 whole entry)

[4] = molecular target: Receptor-type tyrosine-protein phosphatase F (Homo sapiens) (UniProt P10586); test: Inhibitory activity against phosphatase (LAR) at a concentration of 100 uM; how it was run: as §1
Sequence of Receptor-type tyrosine-protein phosphatase F (Homo sapiens) (P10586 whole entry): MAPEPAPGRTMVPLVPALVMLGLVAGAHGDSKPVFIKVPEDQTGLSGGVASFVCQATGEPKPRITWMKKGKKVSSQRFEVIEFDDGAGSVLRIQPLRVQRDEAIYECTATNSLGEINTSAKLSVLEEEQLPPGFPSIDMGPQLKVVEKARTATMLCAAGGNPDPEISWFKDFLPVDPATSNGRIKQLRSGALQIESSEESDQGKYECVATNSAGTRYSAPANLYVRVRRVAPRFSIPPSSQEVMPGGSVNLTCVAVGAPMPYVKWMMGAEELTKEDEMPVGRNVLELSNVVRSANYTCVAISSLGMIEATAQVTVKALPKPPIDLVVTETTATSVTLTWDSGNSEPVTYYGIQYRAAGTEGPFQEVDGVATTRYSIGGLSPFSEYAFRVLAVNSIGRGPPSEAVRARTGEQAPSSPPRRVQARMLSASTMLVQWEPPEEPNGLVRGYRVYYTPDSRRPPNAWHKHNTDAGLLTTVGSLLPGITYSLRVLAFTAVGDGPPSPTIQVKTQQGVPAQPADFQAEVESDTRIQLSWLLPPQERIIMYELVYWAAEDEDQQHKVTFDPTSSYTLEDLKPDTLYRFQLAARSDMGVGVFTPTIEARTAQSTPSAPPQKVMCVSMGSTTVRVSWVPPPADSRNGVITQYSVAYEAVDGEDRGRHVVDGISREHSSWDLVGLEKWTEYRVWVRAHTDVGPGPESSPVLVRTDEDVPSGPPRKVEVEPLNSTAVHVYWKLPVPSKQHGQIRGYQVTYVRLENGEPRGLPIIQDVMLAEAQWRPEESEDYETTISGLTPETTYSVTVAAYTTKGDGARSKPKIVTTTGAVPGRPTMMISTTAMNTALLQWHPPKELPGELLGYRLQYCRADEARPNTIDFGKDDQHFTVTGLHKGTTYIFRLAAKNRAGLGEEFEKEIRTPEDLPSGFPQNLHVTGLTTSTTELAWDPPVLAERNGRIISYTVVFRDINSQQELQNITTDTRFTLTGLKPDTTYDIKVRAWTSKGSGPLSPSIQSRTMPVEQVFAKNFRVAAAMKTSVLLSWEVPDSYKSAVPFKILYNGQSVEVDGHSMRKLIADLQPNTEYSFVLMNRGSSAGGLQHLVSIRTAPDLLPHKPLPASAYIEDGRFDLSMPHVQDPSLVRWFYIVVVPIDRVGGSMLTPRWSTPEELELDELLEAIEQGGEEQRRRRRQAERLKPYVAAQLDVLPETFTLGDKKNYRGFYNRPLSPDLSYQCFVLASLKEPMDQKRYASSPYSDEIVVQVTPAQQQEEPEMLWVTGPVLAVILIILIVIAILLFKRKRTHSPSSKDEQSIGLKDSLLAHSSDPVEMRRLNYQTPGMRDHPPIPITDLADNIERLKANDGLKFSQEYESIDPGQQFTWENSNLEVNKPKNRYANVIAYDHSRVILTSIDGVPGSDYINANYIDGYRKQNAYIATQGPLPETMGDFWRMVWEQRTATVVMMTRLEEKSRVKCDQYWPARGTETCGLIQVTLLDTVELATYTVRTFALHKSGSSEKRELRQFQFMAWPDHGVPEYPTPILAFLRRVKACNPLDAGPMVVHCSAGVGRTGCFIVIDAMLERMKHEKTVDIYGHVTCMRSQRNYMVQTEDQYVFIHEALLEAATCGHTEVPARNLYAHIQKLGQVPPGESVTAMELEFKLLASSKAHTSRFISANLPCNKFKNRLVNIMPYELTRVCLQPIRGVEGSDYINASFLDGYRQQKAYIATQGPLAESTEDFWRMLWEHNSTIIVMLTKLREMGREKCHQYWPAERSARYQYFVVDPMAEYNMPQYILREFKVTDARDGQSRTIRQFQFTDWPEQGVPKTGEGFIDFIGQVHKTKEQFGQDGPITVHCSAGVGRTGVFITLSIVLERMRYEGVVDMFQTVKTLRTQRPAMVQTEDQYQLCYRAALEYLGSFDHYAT

[5] = molecular target: T3, Tyrosine-protein phosphatase non-receptor type 1 (Homo sapiens); test: Inhibitory activity against human protein tyrosine phosphatase 1B (PTP1B) at a concentration of 10 uM; how it was run: as §1
[6] = Uptake of 2-DOG (2-deoxyglucose) into L6 myocytes in the presence of half-maximal concentration of insulin at 100 uM; assay type: functional, Rattus norvegicus
How it was run: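 L6 myotubes are exposed to compound at 100 µM with 10 nM insulin, a dose eliciting about 50% of maximal uptake. The initial rate of 2-[3H]deoxyglucose uptake is measured, with L-[14C]glucose marking extracellular space, and normalized to recovered lysate protein. Net insulin-dependent transport with inhibitor is expressed as a percent of that without inhibitor.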

[7] = molecular target: Tyrosine-protein phosphatase non-receptor type 11, SHP-2 (Homo sapiens) (UniProt Q06124); test: Inhibitory activity against phosphatase (SHP-2) at a concentration of 100 uM
[8] = molecular target: T3, Tyrosine-protein phosphatase non-receptor type 1 (Homo sapiens); test: Inhibitory activity against human protein tyrosine phosphatase 1B (PTP1B) at a concentration of 100 uM; how it was run: as §1
[9] = molecular target: T1, Tyrosine-protein phosphatase non-receptor type 11 (Homo sapiens); test: Inhibitory activity against phosphatase ([…]) at a concentration of 100 uM; how it was run: as §1

inhibition [1] [%] | Ki [2] [nM] | inhibition [3] [%] | inhibition [4] [%] | inhibition [5] [%] | inhibition [7] [%] | inhibition [8] [%] | inhibition [9] [%] | SMILES | Control Uptake [6] [%]
25 | 670 | 46 | 5 | 87 | – | – | – | CCCCCNC(=O)[C@H](Cc1ccc(OCC(=O)O)c(C(=O)O)c1)NC(=O)[C@H](Cc1ccccc1)NC(=O)Cc1ccc(OC)cc1 | 141
28 | 590 | 39 | 0 | 85 | – | – | – | CCCCCNC(=O)[C@H](Cc1ccc(OCC(=O)O)c(C(=O)O)c1)NC(=O)[C@H](Cc1ccccc1)NC(=O)Cc1ccc(C(F)(F)F)cc1 | 130
10 | 700 | 57 | 0 | 91 | – | – | – | CCCCCNC(=O)[C@H](Cc1ccc(OCC(=O)O)c(C(=O)O)c1)NC(=O)[C@H](Cc1ccccc1)NC(=O)Cn1nnnc1S | 89
– | – | 1 | 0 | 3 | 54 | – | – | CCCCCCCCCCCCCCCCCC(=O)N[C@@H](Cc1ccccc1)C(=O)N[C@@H](Cc1ccc(OCC(=O)O)c(C(=O)O)c1)C(=O)NCCCCC | –
12 | 1400 | 22 | 0 | 74 | – | – | – | CCCCCNC(=O)[C@H](Cc1ccc(OCC(=O)O)c(C(=O)O)c1)NC(=O)[C@H](Cc1ccccc1)NC(=O)CCc1ccccc1 | 136
– | 220 | – | – | – | – | – | – | CCCCCNC(=O)[C@H](Cc1ccc(OCC(=O)O)c(C(=O)O)c1)NC(=O)[C@H](Cc1ccccc1)NC(=O)CCC(=O)O | –

The next lines start with the compound.

SMILES | inhibition [1] [%] | Ki [2] [nM] | inhibition [3] [%] | inhibition [4] [%] | inhibition [5] [%] | inhibition [7] [%] | inhibition [8] [%] | inhibition [9] [%] | Control Uptake [6] [%]
CCCCCNC(=O)[C@H](Cc1ccc(OCC(=O)O)c(C(=O)O)c1)NC(=O)[C@H](Cc1ccccc1)NC(=O)Oc1ccccc1 | 11 | 870 | 43 | 0 | 85 | – | – | – | 103
CCCCCNC(=O)[C@H](Cc1ccc(OC(C(=O)O)C(=O)O)cc1)NC(=O)[C@H](Cc1ccccc1)NC(=O)OC(C)(C)C | – | 9000 | 7 | 27 | 48 | – | 91 | 10 | 88
CCCCCNC(=O)[C@H](Cc1ccc(OC(C(=O)O)C(=O)O)cc1)NC(=O)[C@H](C)NC(=O)OC(C)(C)C | 3 | 14000 | 7 | 0 | 36 | – | 83 | – | 88
CCCCCNC(=O)[C@H](Cc1ccc(OC(C(=O)O)C(=O)O)cc1)NC(=O)[C@@H](NC(=O)OC(C)(C)C)C(C)C | – | – | 3 | 0 | 18 | 0 | 72 | – | –
CCCC[C@H](NC(=O)[C@H](Cc1ccc(OS(=O)(=O)O)cc1)NC(=O)[C@H](CC(=O)O)NC(C)=O)C(N)=O (Ac-Asp-[sY]-[Nle]-NH2) | – | 5000 | – | – | – | – | – | – | –
